Compound activity (PubChem BioAssay)
Only some compounds are listed: those with a hit (about 4% of all), similar ones and a draw of the others.
FN deposit inh: inhibitors of fibronectin matrix deposition, primary screen, AH1F cells, Alexa488-fibronectin fluorescence, plate reader; AH1F fibroblasts, overnight; inhibition, % at 12.6 µM; actives 0.086% (n = 350,000);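 active = mean inhibition across replicates of 30% or more, regardless of how many single replicates reach that level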
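Material: AH1F fibroblast monolayer depositing Alexa488-labelled fibronectin into matrix | Input: 10000 AH1F cells/well | Medium: DMEM plus 2% serum, read in PBS | Reagent: Alexa488-fibronectin, 24 nM final in well | Compound dosing: One dose per compound, pinned | Schedule: 1 h adhesion, overnight exposure | Measured by: Fluorescence at 485 nm excitation, 525 nm emission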
rRNA inh HTS: reduced GFP signal of wild-type E. coli, primary screen, bacterial rRNA inhibitor project, GFP/RFP fluorescence, OD600, single point | E. coli WT GFP vs humanized-ribosome RFP mutants, 24 h; active compounds read low; DMSO median 0, no signal -100 | GFP signal change (wild-type ribosome), % (test concentration not listed) | actives 1.6% (n = 350,000) | AID 720706, 2013;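 active = significant combined selectivity score with lowered wild-type GFP, culture density cut under 30%, mutant RFP and density less affected; inactive = any of these conditions unmet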
C2C12 statin: suppressors of statin myotoxicity in C2C12 myotubes, primary screen, cell-based, single point, plate reader; C2C12 myotubes + simvastatin, ATP luminescence, 48 h; scaled: DMSO 0, geranylgeraniol control 100; rescue of ATP level, % at 7.49 µM; actives 0.78% (n = 330,000); AID 602340, 2012;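 active = mean ATP rescue above about 67%, or every replicate alone reaching that limit, limit read from the data, passing the limit was not always enough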;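 also: myotubes were challenged with 10 µM simvastatin during compound exposure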
E-selectin induc: E-selectin induction in HUVECs, primary screen, imaging, HUVEC, immunofluorescence imaging, single point. P16581. normalized: neutral wells 0, TNF-alpha wells 100. activation, % at 7.58 µM. actives 0.37% (n = 260,000). AID 686992, 2013;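 active = mean E-selectin-positive cell signal at least 10% of the positive control, reached in at least 60% of replicates, without over 20% cell loss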
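assay system = HUVEC, human umbilical vein endothelial cells | input = 3,000 HUVEC seeded per well | medium = EGM-2 growth medium on 0.1% gelatin-coated wells | dosing = one compound dose added by pin transfer | signal = immunofluorescence imaging | read-out basis = % PE-positive cells | control set = TNF-alpha, DMSO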
SIRT5 block: SIRT5 desuccinylase inhibitors, primary screen, biochemical, fluorescence imaging, single point, set 5; NAD-dependent protein deacylase sirtuin-5, mitochondrial (Homo sapiens), Q9NXA8; Purified SirT5, succinyl-peptide AMC, trypsin-coupled fluorescence; inhibition, % at 15 µM; actives 1.1% (n = 330,000); AID 652115, 2013; in the data active = inhibition above about 15%
Target sequence (Q9NXA8 whole entry, looked up): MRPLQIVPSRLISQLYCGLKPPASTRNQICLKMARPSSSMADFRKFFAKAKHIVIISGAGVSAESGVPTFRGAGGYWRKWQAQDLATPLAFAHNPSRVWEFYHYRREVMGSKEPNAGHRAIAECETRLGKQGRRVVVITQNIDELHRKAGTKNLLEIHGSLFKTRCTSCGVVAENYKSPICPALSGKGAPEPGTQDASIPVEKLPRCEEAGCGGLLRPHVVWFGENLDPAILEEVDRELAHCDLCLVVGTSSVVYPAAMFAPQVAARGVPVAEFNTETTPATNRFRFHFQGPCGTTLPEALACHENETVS
FGF22 binding: binders of human FGF22 protein, primary screen, FGF22 synaptogenesis inhibitor project, biophysical, thermal shift, single point; activity (Tm shift, normalised), % at 9.99 µM; Fibroblast growth factor 22 (Homo sapiens), Q9HCT0; actives 1.5% (n = 340,000); recombinant FGF22 thermal shift, SYPRO orange fluorescence; percent of sucrose octasulfate shift, DMSO zero;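 active = mean Tm shift, scaled 0 neutral to 100 positive control, at about 1.3% or above, every replicate too, limit read from the data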
Target sequence (Q9HCT0 whole entry, looked up): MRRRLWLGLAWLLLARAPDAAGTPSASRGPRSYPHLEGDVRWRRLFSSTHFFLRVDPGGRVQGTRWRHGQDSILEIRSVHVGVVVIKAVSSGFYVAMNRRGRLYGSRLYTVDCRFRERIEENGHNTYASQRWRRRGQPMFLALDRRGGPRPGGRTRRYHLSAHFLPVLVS
Hits are given with their value; - = inactive; . = no result given.

SMILES	FN deposit inh	rRNA inh HTS	C2C12 statin	E-selectin induc	SIRT5 block	FGF22 binding
O=C(CCN1CCCCC1)NCC[C@@H]1CC[C@@H](NC(=O)Nc2ccc(Cl)cc2)[C@H](CO)O1	-	-	-	-	-	-
C[C@@H]1CCCCO[C@@H](CN(C)C(=O)C2CCCCC2)[C@@H](C)CN([C@H](C)CO)C(=O)c2cc(NC(=O)Cc3ccccc3)ccc2O1	.	-	-	-	-	-
COC(=O)C[C@@H]1CC[C@@H](NS(=O)(=O)c2ccc(OC)cc2)[C@H](CO)O1	-	-	-	-	-	-
Cc1ccc(S(=O)(=O)Nc2ccc3c(c2)CC(=O)N([C@@H](C)CO)C[C@@H](C)[C@@H](CN(C)Cc2ccc(Cl)c(Cl)c2)O3)cc1	-	-	76.6	-	-	-
Cc1sc2nc(SCC(=O)O)[nH]c(=O)c2c1C	-	-	.	.	-	43
Cc1cc(N)n(-c2ccc(S(=O)(=O)c3ccc(C(C)C)cc3)cc2)n1	-	-26	.	.	-	-
CCOC(=O)c1c(NC(=O)CSc2nnc(C)s2)sc2c1CCCCC2	-	.	.	.	.	.
COc1ccc2c3c([nH]c2c1)[C@@H](CO)N(S(C)(=O)=O)CC31CCN(Cc2nccs2)CC1	.	-	.	-	.	-
Cc1cc(C)n(CCC(=O)N/N=C/c2ccc(Br)c([N+](=O)[O-])c2)n1	-	-15	-	-	-	-
COCC#Cc1cnc2c(c1)C(=O)N([C@H](C)CO)C[C@@H](C)[C@@H](CN(C)C)O2	-	-	-	-	-	-
CCOc1cc(/C=C2\C(=O)N(c3ccc(C(N)=O)cc3)N=C2C)ccc1OC(=O)c1cccs1	.	.	103.2	.	.	.
Cc1ccccc1S(=O)(=O)N(C)C[C@@H]1OCc2cn(nn2)CCCC(=O)N([C@H](C)CO)C[C@@H]1C	-	-	-	-	-	-
CCOCCCNC(=O)c1ccc2c(c1)ncn2C1CCCC1	.	.	-	.	.	.
COCC(=O)N1C[C@@H](C)[C@H](OC)CN(C)C(=O)c2ccc(NC(=O)Nc3ccccc3)cc2OC[C@@H]1C	-	-	.	-	-	-
CC1(CCc2ccccc2)NC(=O)N(CC(=O)Nc2ccc(S(N)(=O)=O)cc2)C1=O (centres undefined)	-	-	.	.	-	-
C[C@@H]1CN([C@H](C)CO)C(=O)c2cc(NC(=O)CCC(F)(F)F)ccc2O[C@@H](C)CCCCO[C@H]1CN(C)C(=O)C1CCCCC1	.	-	.	-	-	-
COc1ccc(-c2ccc(SCC(=O)c3cccs3)nn2)cc1OC	-	-33.7	.	-	-	-
CCC(=O)N[C@H]1CC[C@H](CC(=O)NCc2ccccc2OC)O[C@@H]1CO	.	-	-	-	-	-
CN(C)c1ccc2nc3ccc(=O)cc-3sc2c1	-	-	-	-	-	-
CN1C(=O)c2cc(NC(=O)Cc3cccs3)ccc2OC[C@@H]2O[C@@H](CC(=O)NCC3CC3)CC[C@H]21	-	-	-	-	-	-
CCNC(=O)[C@@H]1[C@@H](CO)[C@@H]2Cn3c(ccc(-c4cccc(C(=O)N(C)C)c4)c3=O)[C@H]1N2	.	-	.	-	-	.
C[C@H](CO)N1C[C@H](C)[C@@H](CN(C)Cc2ccc(Cl)c(Cl)c2)Oc2ccc(NC(=O)CCCCCC(=O)Nc3ccccc3N)cc2CC1=O	.	-	.	-	25.8	-
COc1ccc(S(=O)(=O)NNC(=O)c2sccc2-n2cccc2)cc1	-	-	96	-	-	-
C=CCNC(=O)/C(C#N)=C/c1ccccc1Cl	-	-	.	-	-	43
COc1ccc(C(=O)CCc2ccccc2)c(O)c1	-	-	.	-	-	-
Fc1ccc(/C=N/Nc2ccccn2)cc1	-	.	.	.	-	43.7
